Screening results as filed in PubChem BioAssay.
Compounds with a hit are over-represented: about 1.9% of the library has one in this group of screens.
pCIP destab: p/CIP-EGFP fusion destabilizers, primary screen, fluorescence, F442A cells; 16 h; Q05BA5; 290,000 tested, 0.01% active; decrease of EGFP signal, % at 10 µM;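 active = EGFP signal decrease of at least 30% at 10 µM or well 3 SD below plate mean, unless failing retest; inactive = the rest, including hits failing retest or dose response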
Target sequence (Q05BA5 1-1403): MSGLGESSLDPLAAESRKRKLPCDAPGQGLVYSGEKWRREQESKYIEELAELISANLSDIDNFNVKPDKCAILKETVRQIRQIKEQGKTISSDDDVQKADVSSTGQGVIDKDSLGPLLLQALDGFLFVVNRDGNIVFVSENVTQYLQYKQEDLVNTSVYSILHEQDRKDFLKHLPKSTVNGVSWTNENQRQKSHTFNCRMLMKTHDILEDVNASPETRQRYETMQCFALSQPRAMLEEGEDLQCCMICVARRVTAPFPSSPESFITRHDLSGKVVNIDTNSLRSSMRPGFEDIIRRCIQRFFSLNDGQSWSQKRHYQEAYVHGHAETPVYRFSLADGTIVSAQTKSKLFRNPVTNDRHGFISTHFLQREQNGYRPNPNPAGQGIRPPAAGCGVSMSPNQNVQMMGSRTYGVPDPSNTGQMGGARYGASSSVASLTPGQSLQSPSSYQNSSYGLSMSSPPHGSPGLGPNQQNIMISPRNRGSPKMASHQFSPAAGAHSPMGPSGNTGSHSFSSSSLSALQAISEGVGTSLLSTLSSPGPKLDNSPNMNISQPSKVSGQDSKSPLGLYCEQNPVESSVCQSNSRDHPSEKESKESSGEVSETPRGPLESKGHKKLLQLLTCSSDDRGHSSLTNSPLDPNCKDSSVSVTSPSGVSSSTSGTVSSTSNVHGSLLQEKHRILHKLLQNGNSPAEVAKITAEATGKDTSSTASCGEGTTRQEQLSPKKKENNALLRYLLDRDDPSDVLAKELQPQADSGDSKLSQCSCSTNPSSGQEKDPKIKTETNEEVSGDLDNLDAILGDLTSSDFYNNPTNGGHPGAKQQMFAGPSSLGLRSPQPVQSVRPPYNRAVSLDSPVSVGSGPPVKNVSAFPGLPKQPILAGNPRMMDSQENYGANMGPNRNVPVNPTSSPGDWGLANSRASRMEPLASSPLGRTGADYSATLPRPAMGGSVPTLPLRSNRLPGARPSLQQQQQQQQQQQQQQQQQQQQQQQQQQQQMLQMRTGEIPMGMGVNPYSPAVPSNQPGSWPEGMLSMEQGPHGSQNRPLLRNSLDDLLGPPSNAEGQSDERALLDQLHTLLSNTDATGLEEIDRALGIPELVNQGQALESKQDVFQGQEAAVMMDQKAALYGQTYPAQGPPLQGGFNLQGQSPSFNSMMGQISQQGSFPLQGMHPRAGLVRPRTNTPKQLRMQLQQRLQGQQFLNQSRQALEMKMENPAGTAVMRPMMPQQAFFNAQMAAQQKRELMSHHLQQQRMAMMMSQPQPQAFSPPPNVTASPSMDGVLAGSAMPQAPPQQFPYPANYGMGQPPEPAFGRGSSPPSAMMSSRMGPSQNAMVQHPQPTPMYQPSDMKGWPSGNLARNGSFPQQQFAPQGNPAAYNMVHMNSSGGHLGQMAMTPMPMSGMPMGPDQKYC
RAM network inh: inhibitors of the yeast RAM network, primary screen, dse1pr::URA3 reporter, 5-FOA selection. S. cerevisiae dse1pr::URA3 reporter, 5-FOA growth OD615, 2 d; analog-sensitive cbk1-as2 kinase mutant strain. AID 868, 2007. inhibition, % at 50 µM. 190,000 tested, 1.8% active;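 active = inhibition above a set limit, 3 SD over mean compound inhibition, cut at about 8.4% in these data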;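 note: 0% = DMSO-only wells with no growth and 100% = 10 µM 1-NA-PP1 full growth; inhibition rescues growth on 5-FOA so higher OD means more RAM inhibition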
Dynein transport: inhibitors of GR-EGFP nuclear translocation, primary screen, dynein cargo transport inhibitor project, imaging, high-content, 3617.4 mouse cells; test concentration mostly 20 µM; stimulated with dexamethasone, 1 µM; active compounds read low; AID 1381, 2008; 220,000 tested, 0.47% active; z-score, hits read low;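 active = plate z-score of nuclear minus cytoplasmic receptor signal below a set negative limit, without overly bright fluorescence or cell loss, cut at about -3.5 in these data, passing the limit was not always enough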;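 note: z-score of nuclear minus cytoplasmic ring GR-EGFP intensity difference per well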
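Buffer or medium: tet-free medium with charcoal-stripped serum / Also added: dexamethasone agonist, 1.0 µM final, for 30 min / Timing: induction 48 h, compound 1 h, agonist 30 min / Measured by: high-content fluorescence imaging after fixation / Read-out: nuclear-to-cytoplasmic GR-EGFP distribution per well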
NCF1 inh: p47phox/p22phox peptide binding inhibitors, primary screen, biochemical, uHTS, NADPH oxidase regulatory subunit | fluorescence polarization, 2 h | inhibition, % at 24.7 µM | 220,000 tested, 0.53% active | AID 1274, 2008;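 active = inhibition above about 30%, limit read from the data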;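 note: 0% = p47phox with labelled peptide and 100% = labelled peptide alone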
Dynein inh conf: dynein cargo transport inhibitors, GR-EGFP translocation, confirmation, imaging, high-content imaging, GR-EGFP cells; shares compounds with Dynein transport; 3617.4 GR-EGFP nuclear translocation imaging, dexamethasone-induced; calls only at 20 µM; 1,000 tested, 69% active; AID 463116, 2010;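 active = inhibition of receptor movement into the nucleus at or above a set limit in both runs, with normal cell brightness and cell count; inconclusive = limit reached in only one run, brightness and count normal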;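 note: dexamethasone at 1 µM final in well for 30 min; nuclear minus cytoplasmic GR-EGFP mean intensity difference in channel 2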
Starred values were filed as active, the others as inactive; i = inactive; u = inconclusive; x = not tested or not shown; + = active, no number.

SMILES	pCIP destab	RAM network inh	Dynein transport	NCF1 inh	Dynein inh conf
CC(=O)N1c2ccccc2C(CBr)=CC1(C)C	-14.5	x	-5.23*	-3.2	i
COc1ccccc1C(=O)NNC(=O)c1ccc(Br)o1	1.8	x	x	x	x
O=C(NCCN1CCCC1)C1CCC(=O)N(CCCN2CCOCC2)C1 (stereo not drawn)	6.9	x	x	x	x
CC[n+]1c(/C=C/C=C/N(C(C)=O)c2ccccc2)sc2cc(OC)ccc21	-19.2	1.2	-3.79*	-258.7	+
Cc1ccc(C(=O)NCCSC(C)(C)C)cc1[N+](=O)[O-]	0.2	0.9	-1.26	-15.1	x
Cc1cc(OCCN2CCC(Cc3ccccc3)CC2)ccc1[N+](=O)[O-]	-14.6	x	x	x	x
CCOC(=O)C(=Cc1ccc(-n2cncn2)cc1)C(=O)OCC	-4.8	3.0	-6.77*	4.8	+
COCc1cc(S(=O)c2ccc(Cl)cc2)nc(C)n1 (stereo not drawn)	3.8	-1.2	-4.46*	3.1	+
COc1cccc(/C=C/C(=O)c2ccc(C)c([N+](=O)[O-])c2)c1	13.5	4.7	-4.03*	-4.0	+
CC(C)c1ccc(/C=C/C(=O)n2nnc3ccccc32)cc1	-10.2	6.6	-4.53*	-20.8	+
CCc1nc(CN(C)C(=O)C2CCC(=O)N(CCc3cccc(F)c3)C2)no1 (stereo not drawn)	-55.9	x	x	x	x
COc1ccc(NC(=O)/C(Cl)=C(/Cl)S(=O)(=O)Cc2ccc(C)cc2)cn1	-2.7	-2.0	-5.02*	-11.4	i
Cc1cc(C)nc(S/C=C/C(=O)c2ccccc2F)n1	-27.7	x	-3.67*	1.9	+
COCCCNC(=O)c1c(N)n(-c2ccccc2)c2nc3ccccc3nc12	-2.5	x	-0.862	-11.9	x
CCN(CC)c1ccc2cc(-c3nc4ccccc4[nH]3)c(=O)oc2c1	-335.0	-0.2	-5.17*	-79.7	+
Nc1nn2c(-c3ccccc3)cc(=O)[nH]c2c1N=Nc1ccc(O)cc1	-11.7	6.7	1.03	-79.1	x
Cc1nn(-c2ccccc2)c(Cl)c1/C=N/NC(N)=O	7.7	x	1.14	-10.4	x
CC1=NN(c2cccc(C(=O)O)c2)C(=O)/C1=C\C=C/c1ccccc1	-26.4	6.8	-5.57*	-16.4	+
CC1(C)Cc2c(C#N)c(NCC3CCCO3)nc(-c3ccco3)c2CO1 (stereo not drawn)	-5.8	1.8	-1.53	-13.4	x
Cc1nc2c(=O)n(C)c(=O)n(C)c2nc1Cl	-9.2	0.7	-6.2*	-2.3	+
O=C(c1ccc(S(=O)(=O)Cc2cc(F)ccc2F)c([N+](=O)[O-])c1)N1CCCC1	-2.1	3.4	-4.61*	2.7	+
CCOC(=O)c1c(C)oc2c(F)c(F)c(F)c(F)c2c1=O	55.5	-0.9	-4.59*	-6.9	+
CCOCCc1nnc(NC(=O)C2CC(=O)N(CCc3ccc(F)cc3)C2)s1 (stereo not drawn)	3.5	x	x	x	x
O=Nc1ccc(NOC(=O)c2ccccc2)cc1	-11.8	2.3	-0.367	2.4	x
O=C1ON=C(c2ccccc2)/C1=C\c1ccco1	-0.9	x	-4.44*	-26.3	+
SMILES	pCIP destab	RAM network inh	Dynein transport	NCF1 inh	Dynein inh conf
CCOc1ccc(N2C(=O)CC(Sc3n[nH]c(-c4ccccc4)n3)C2=O)cc1 (stereo not drawn)	-16.1	1.0	-5.18*	-6.6	i
Cc1ccc2c(c1)N(CCC(=O)NC1CCCCC1C)C(=O)CO2 (stereo not drawn)	2.9	x	x	x	x
COc1ccc(-c2cc(C(=O)O)c3c(C)nn(-c4ccccn4)c3n2)cc1	2.3	3.7	-0.36	-4.8	x
S=C(Nc1ccc(Oc2ccccc2)cc1)NC1CCCC1	4.1	3.3	0.725	-15.0	x
Cc1ccccc1NC1=C/C(=N\S(=O)(=O)c2cccs2)c2ccccc2C1=O	x	2.1	-0.865	13.8	x
O=C(Nc1cccc(-c2csc(Nc3cccc(C(F)(F)F)c3)n2)c1)c1cc([N+](=O)[O-])cc(C(F)(F)F)c1	6.0	x	0.182	4.3	x
CCc1ccc(O)c(N=Cc2ccccc2O)c1	-18.9	2.1	-1.22	-50.6	x
COc1cc(NC(=O)Cn2ccsc2=N)cc(OC)c1	-9.3	x	-0.733	3.5	x
O=C(COC(=O)C12CC3CC(CC(Br)(C3)C1)C2)N1CCOCC1	2.5	-1.6	-0.203	-6.7	x
CCN(C(=O)CSc1ncnc2sc(C)c(C)c12)C1CCS(=O)(=O)C1 (stereo not drawn)	-1.5	0.8	0.909	-1.1	x
CC(=O)n1cc(N(C(=O)CCl)c2ccc([N+](=O)[O-])cc2)c2ccccc21	11.9	x	-5.04*	-16.8	+
Cc1ccc(-c2nc(NC(=O)c3nn(C)cc3[N+](=O)[O-])sc2C)cc1	-3.0	1.8	-3.84*	-6.4	+
COc1ccc(CN(C)C(=O)CCl)cc1	9.6	3.3	-4.35*	-3.0	+
CCc1c(C#N)c(SCCC(=O)Nc2ccc(OC)cc2)nc2c1C(=O)CC(C)(C)C2	4.0	2.5	0.666	-0.7	x
CCn1c(O)c(N=NC(=S)NCC2CCCO2)c2ccccc21 (stereo not drawn)	-2.4	3.5	-0.0584	8.7	x
O=C(c1nnsc1S(=O)c1ccc(Cl)cc1)N1CCOCC1 (stereo not drawn)	-0.4	-0.7	-4.77*	8.8	+
Nc1c(C(=O)C2CC2)sc2nc(-c3cccs3)cc(C(F)(F)F)c12	-22.7	4.2	-5.61	-90.7	i
CCOC(=O)c1c(C)sc2c1N(C(=O)CCl)c1cc(Cl)ccc1S2	-9.8	6.7	-3.97*	-6.6	+
CCN1CCN(C2=CC3=CC(=C(C#N)C#N)CCC3CC2)CC1 (stereo not drawn)	-807.6	1.6	-5.22*	-70.2	+
Cc1nc([N+](=O)[O-])c(Br)n1CC(=O)c1ccc(Cl)cc1	2.0	1.8	-6.5*	4.8	+
CN1CCN(S(=O)(=O)c2ccc(NS(=O)(=O)c3ccccc3)cc2)CC1	-19.7	x	x	x	x
Cc1ccc(OCC(O)CNC2CCCC2)cc1C (stereo not drawn)	-0.9	x	x	x	x
Cc1ccc2nc(Nc3ccc4[nH]c(=O)[nH]c4c3)c(-n3nc(C)cc3C)nc2c1	-4.7	7.1	-4.37	-18.1	i
COC1=C(C)C(O)=C(C(=O)/C=C/c2ccccc2)C(=O)C1(C)C	-12.1	x	-5.25*	-8.4	+
Nc1c(C(=O)c2ccccc2)sc2nsc(SCCN3CCCC3)c12	-38.3	x	-5.99	12.4	i
CC(=O)n1cc(N(C(=O)CCl)c2ccccc2)c2ccccc21	-7.5	x	-4.53*	-8.5	+
COc1ccc(N2C(=O)CC(Sc3n[nH]c(-c4ccccc4)n3)C2=O)cc1 (stereo not drawn)	5.1	x	-0.338	-7.8	x
O=[N+]([O-])c1c(NCCCO)cc(Sc2nc3ccccc3s2)c2nonc12	-5.0	2.5	-4.13*	14.6	+
